Source: PubChem
NR3A LBD binder = NR3A (human) ligand-binding domain modulation; NR3A LBD differential scanning fluorimetry, Tm shift; 0% = protein alone, 100% = glycine-bound protein; Tm shift relative to glycine control, % at 25 µM; hit rate 2.5% among 340,000; AID 1259313;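 active means melting temperature shift of at least 10% of the positive control shift, at one fixed dose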
SENP1 FRET inh = blocks the human SENP1 SUMO protease catalytic domain | Q9P0U3 | recombinant SENP1 catalytic domain, CyPet-SUMO1-YPet FRET cleavage | inhibition, % at 10 µM | hit rate 0.21% among 360,000;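 active means inhibition at least 30% at 10 µM, raw YFP signal under a set limit, fluorescence ratio 0.5 to 1.5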;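 further: 0% = enzyme with DMSO and 100% = no enzyme wells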
Target sequence (Q9P0U3 419-644 limits assumed): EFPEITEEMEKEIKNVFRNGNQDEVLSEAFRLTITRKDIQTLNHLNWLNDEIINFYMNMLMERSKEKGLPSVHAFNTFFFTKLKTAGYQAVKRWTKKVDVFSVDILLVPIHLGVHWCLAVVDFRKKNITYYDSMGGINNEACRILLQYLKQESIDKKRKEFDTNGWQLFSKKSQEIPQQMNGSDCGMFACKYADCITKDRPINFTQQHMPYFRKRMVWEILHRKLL
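system = hSENP1 catalytic domain, recombinant | reagent = SFCypet-SUMO1-SFYpet substrate at 25 nM | doses = one dose per compound, 10 µM, 0.5% DMSO | incubation = enzyme reaction for 50 min at room temperature, dark | measured by = FRET, CFP and YFP emission | controls = no-enzyme low, enzyme-DMSO high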
MPTP inh = inhibitors of mitochondrial permeability transition pore | hit rate 1.4% among 360,000 | AID 602449 | isolated mouse mitochondria, Ca2+ swelling absorbance, 30 min | inhibition, % at 10 µM;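 active means inhibition of 50% or more, scaled per plate between neutral and stimulator controls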;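 further: 0% = DMSO wells given calcium and 100% = 1 mM EGTA wells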
EBI2 block = EBI2 (human) antagonism. inhibition, % at 5 µM. AID 651636. EBI2 beta-arrestin recruitment, luminescence, 7a,25-OHC stimulated. P32249. hit rate 0.81% among 360,000; in the data active means inhibition above about 38%;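 further: enzyme fragment complementation signal reports receptor beta-arrestin coupling in cells; 0% = agonist plus DMSO wells and 100% = wells without agonist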
Target sequence (P32249 whole entry, looked up, the tested form may be a part): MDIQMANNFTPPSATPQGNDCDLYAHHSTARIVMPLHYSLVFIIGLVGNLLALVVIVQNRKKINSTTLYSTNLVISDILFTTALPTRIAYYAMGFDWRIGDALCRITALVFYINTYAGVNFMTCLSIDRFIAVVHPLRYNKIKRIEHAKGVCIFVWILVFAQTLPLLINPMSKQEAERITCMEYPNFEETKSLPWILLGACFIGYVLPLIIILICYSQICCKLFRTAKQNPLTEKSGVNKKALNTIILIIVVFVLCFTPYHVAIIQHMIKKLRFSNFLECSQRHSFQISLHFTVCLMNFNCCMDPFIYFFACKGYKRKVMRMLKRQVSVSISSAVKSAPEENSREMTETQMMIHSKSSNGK
Starred values were filed as active, the others as inactive; x = no result shown. Compounds with a hit are over-represented: about 4.4% of the library has one in this group of screens.

SMILES | NR3A LBD binder | SENP1 FRET inh | MPTP inh | EBI2 block
CC(C)Cc1ccc(C(C)C(=O)OCC(=O)c2c[nH]c3ccccc23)cc1 (stereo unspecified) | 23* | 0 | -1 | -5
COc1cc2ccccc2cc1C(=O)NC1CCCC1 | 0 | 0 | -2 | 7
COc1ccccc1CNC(=S)Nc1ccc(F)cc1 | 2 | 0 | 0 | -9
Cc1cccc(NC(=S)N/N=C/c2cccc([N+](=O)[O-])c2)c1 | 150* | 0 | -8 | 6
O=C(CCN1C(=O)C2C3C=CC(C3)C2C1=O)N1CCN(c2ccc([N+](=O)[O-])cc2)CC1 (stereo unspecified) | 3 | 2 | 1 | -4
CC1(C)CC(NC(=O)Cc2ccccc2)CC(C)(C)N1 | -3 | 0 | 0 | -4
CC(=O)NC(=S)Nc1ccc(-c2nc3ccc(C)cc3s2)cc1 | -3 | -47 | 0 | 7
O=C(CNc1cccc(F)c1)Nc1cccc(S(=O)(=O)N2CCCCC2)c1 | 14* | 0 | -3 | -3
Cc1ccc2[nH]c(=O)c(CN(Cc3cccs3)C(=S)NCc3ccco3)cc2c1 | 13* | -3 | 5 | 7
O=C(CN1CCSCC1)N/N=C/c1ccc(F)c(F)c1 | -2 | 1 | 2 | -5
CCCC(=O)N1CCCC(c2cc(C(=O)NCc3cccnc3)no2)C1 (stereo unspecified) | x | 1 | 0 | 4
COC(=O)C1=C(CCc2ccccc2)NC(=O)NC1c1ccc([N+](=O)[O-])cc1 (stereo unspecified) | 1 | 0 | -3 | -9
COc1ccc(S(=O)(=O)N(C)C[C@H]2Oc3c(NC(=O)Nc4ccc(C(F)(F)F)cc4)cccc3C(=O)N([C@H](C)CO)C[C@@H]2C)cc1 | 11* | 2 | 0 | 24
CS(=O)(=O)c1cccc(C(=O)Nc2ccc(-c3nc4ccccc4[nH]3)cc2)c1 | 32* | 2 | -2 | 4
O=C(COc1ccccc1[N+](=O)[O-])Nc1ccc2c(c1)CCC2 | -8 | 0 | -3 | 5
COc1ccccc1/C=C\C(=O)NCC(=O)N/N=C/c1cccc(OC)c1O | 1 | -2 | -2 | -2
Cc1ccc(S(=O)(=O)NCCNC(=O)c2ccc(C)nc2)cc1 | 4 | -3 | 0 | 3
C=CCC[C@@H](Cc1ccc(F)cc1)C(=O)OCCNC(=O)[C@@H](CC=C)CC(=O)N[C@@H](CO)Cc1ccccc1 | 23* | 4 | -1 | 6
O=[N+]([O-])c1cccc(-c2ccc(/C=N/NC(=S)Nc3cccc(F)c3)o2)c1 | 28* | 2 | 0 | 10
Nc1ccccc1C#Cc1ccc2[nH]ccc2c1 | 19* | -3 | 0 | -12
COc1cc([N+](=O)[O-])ccc1NC(=O)CCCOc1ccc(C)cc1 | -7 | 2 | 1 | -2
O=C(NCc1ccc2[nH]c3c(c2c1)CCCC3)c1ccc(S(=O)(=O)N2CCCC2)cc1 | 0 | -48 | 0 | -7
COc1ccc(NC(=O)c2ccc(-c3ccc([N+](=O)[O-])cc3)o2)cc1 | 25* | 2 | 4 | 12
Fc1cc(NCc2ccccc2)nc(NCc2ccccc2)n1 | -6 | -5 | 3 | -6
CCCCCN(C(=O)CCC(=O)OCC(=O)N1CCC(C)CC1)c1c(N)n(CCCC)c(=O)[nH]c1=O | -1 | 2 | -1 | -5
SMILES | NR3A LBD binder | SENP1 FRET inh | MPTP inh | EBI2 block
O=C1CC(c2ccco2)Cc2nc(N3CCc4ccccc4C3)ncc21 (stereo unspecified) | 1 | 31* | 0 | 4
Cc1ccc(C(=O)CC(=O)c2ccccc2C)c(O)c1 | -2 | -2 | -2 | -9
O=C(O)c1ccc(NS(=O)(=O)c2ccc(C(=O)Nc3ccccc3)cc2)cc1 | 17* | 1 | 0 | -4
CC1Cc2ccccc2N1C(=O)COC(=O)c1ccc(O)cc1 (stereo unspecified) | 0 | 1 | 2 | -4
C=CCn1c(CNC(=O)c2cccs2)nnc1SCC(=O)c1ccc(Br)cc1 | 13* | 2 | 7 | 20
CCCCNc1nc2c(-c3ccccc3)nnn2c2ccccc12 | 0 | -52 | 2 | -4
COc1ccccc1NC(=O)COC(=O)c1ccc2ccccc2n1 | 0 | 8 | -1 | -3
O=C(CSc1nc2ccccc2n1CC(=O)N1CCCCC1)N1CCCCC1 | -1 | 0 | 0 | -7
Cc1ocnc1C(=O)Nc1ccc(Cl)cc1 | 0 | -2 | 0 | -2
Cc1cc(O)c(NC(=O)c2cccc([N+](=O)[O-])c2)cc1C | 17* | 2 | 3 | 5
COC(C[C@@H](O)[C@@H](C)[C@H](O)COCc1ccccc1)OC | -2 | 0 | 0 | -9
O=C(N1CCCCC1)C12CC3CC(C1)CC(C(=O)N1CCCCC1)(C3)C2 | 21* | 1 | 5 | 2
O=C(Nc1ccc(Cl)cc1)Nc1ccc(Cl)c(Cl)c1 | 16* | x | x | x
Cc1cccc(NC2=C(NC(=O)c3ccccc3)C(=O)c3ccccc3C2=O)c1 | 19* | -1 | 5 | 2
Cc1ccccc1OCC(=O)OCC(=O)c1ccc(OCc2ccccc2)cc1 | 25* | -1 | -1 | -7
O=C(Nc1ccc(Br)cc1)c1cccc(N2C(=O)CCC2=O)c1 | 14* | 3 | -2 | -3
Cc1cccc(Nc2nnc(SCC(=O)c3ccc(O)cc3O)s2)c1 | 33* | 3 | 1 | 7
O=[N+]([O-])c1ccc(O)c(/C=N/Nc2ccc(Cl)nn2)c1 | -10 | 5 | 6 | 77*
COc1ccccc1NC(=O)Nc1nc(CC(=O)Nc2ccc(F)c(F)c2)cs1 | 34* | 1 | 29 | 6
COc1ccc(C2=NOC(C)(c3nnc(-c4ccc(Cl)cc4)o3)C2)cc1 (stereo unspecified) | 2 | 1 | 1 | 14
O=C(Cn1ncc(Cl)c(Cl)c1=O)N1CCc2ccccc21 | -2 | 0 | 6 | 43*
COCCNC(=S)N/N=C(\C)c1cccc(C(F)(F)F)c1 | 52* | 2 | 0 | 2
COc1ccc2c(c1)cc(C(=O)N/N=C/c1c(O)c(C(=O)O)cc3ccccc13)n2C | 11* | -25 | 2 | -8
CCOC(=O)Cc1csc(NC(=O)c2sc3nc4ccc(C)cc4cc3c2N)n1 | 3 | 26 | 4 | -3
CSc1ccc(OCC(=O)Nc2ccc(N3CCOCC3)c(Cl)c2)cc1 | -10 | 2 | 1 | -5
SMILES | NR3A LBD binder | SENP1 FRET inh | MPTP inh | EBI2 block
CNC(=S)N/N=C/c1ccc(-c2ccc(Cl)c([N+](=O)[O-])c2)o1 | 8 | 0 | 0 | 28
Cc1ccc(N=Cc2cc(Cl)cc(Cl)c2O)nc1 | -13 | -26 | -1 | -13
COc1cccc(C(=O)NNC(=O)c2sccc2-n2cccc2)c1 | -1 | 0 | -5 | 4
CC(=O)Nc1ccc(S(=O)(=O)Nc2ccc(C)c([N+](=O)[O-])c2)cc1 | -4 | 2 | -1 | 6
O=C(N/N=C/c1ccc(F)c(F)c1)c1cc2c(s1)-c1ccccc1CC2 | 27* | 1 | 1 | -2
CC(C)N1C(=O)S/C(=C/c2ccc3c(c2)n(C)c(=O)n3C)C1=O | -1 | -7 | 1 | -8
O=C(COc1ccc(/C=N/NC(=O)c2ccc(O)cc2)cc1)Nc1cccc([N+](=O)[O-])c1 | 31* | 2 | 0 | -17
NC(=NC(=O)c1ccccc1)N1N=CCC1c1ccccc1 (stereo unspecified) | -1 | 0 | 0 | -10
CC(C)C(C)NC(=O)COc1ncnc2sccc12 (stereo unspecified) | 0 | -7 | 0 | 0
